Compound activity: PubChem, Johns Hopkins Ion Channel Center
TRPC4 potent: allosteric potentiators of mouse TRPC4 channel. Q9QUQ5. HEK293 TRPC4beta/mu-opioid, DAMGO EC20, Fluo-4 Ca2+ flux; hits give high values. B-score at 10 µM. actives 0.42% (n = 310,000). AID 2227;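 active means B-score of calcium response area above 5 SD of library B-scores, with initial fluorescence ratio within 5 SD of library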
Target sequence (Q9QUQ5 whole entry, looked up): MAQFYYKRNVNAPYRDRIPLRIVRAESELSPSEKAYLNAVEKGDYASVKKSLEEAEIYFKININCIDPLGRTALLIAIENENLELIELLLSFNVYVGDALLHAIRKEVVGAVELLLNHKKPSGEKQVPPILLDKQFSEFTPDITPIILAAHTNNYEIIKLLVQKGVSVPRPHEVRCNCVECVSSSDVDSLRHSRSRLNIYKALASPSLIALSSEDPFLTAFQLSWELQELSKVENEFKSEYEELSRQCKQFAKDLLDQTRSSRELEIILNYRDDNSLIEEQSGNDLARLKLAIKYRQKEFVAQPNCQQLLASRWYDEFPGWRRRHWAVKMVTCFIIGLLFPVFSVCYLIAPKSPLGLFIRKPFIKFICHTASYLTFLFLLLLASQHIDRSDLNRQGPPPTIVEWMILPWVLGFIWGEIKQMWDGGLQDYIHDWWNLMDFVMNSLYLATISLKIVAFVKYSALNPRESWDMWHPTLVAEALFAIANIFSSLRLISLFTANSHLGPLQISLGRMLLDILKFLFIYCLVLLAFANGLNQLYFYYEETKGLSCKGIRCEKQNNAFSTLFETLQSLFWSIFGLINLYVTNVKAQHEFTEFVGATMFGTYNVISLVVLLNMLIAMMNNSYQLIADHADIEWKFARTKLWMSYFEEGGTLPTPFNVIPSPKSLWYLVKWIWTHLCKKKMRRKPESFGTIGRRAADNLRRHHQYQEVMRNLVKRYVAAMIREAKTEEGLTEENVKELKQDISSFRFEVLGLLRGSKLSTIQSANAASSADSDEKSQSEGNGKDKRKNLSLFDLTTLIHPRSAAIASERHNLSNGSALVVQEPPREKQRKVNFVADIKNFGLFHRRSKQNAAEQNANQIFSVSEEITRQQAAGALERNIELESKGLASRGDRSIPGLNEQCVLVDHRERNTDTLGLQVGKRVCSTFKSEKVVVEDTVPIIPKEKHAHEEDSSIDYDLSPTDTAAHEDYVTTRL
TRPC6 inhibitor: mouse TRPC6 channel inhibition; Q61143; HEK293-TRPC6, membrane potential dye, ACh-evoked depolarization; hits give low values; B-score at 10 µM; actives 1.1% (n = 310,000);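 active means B-score under library mean minus 3 SD, initial fluorescence not abnormally high, positive integrated signal ratio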;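 further: B-score derived from integrated fluorescence ratio over the kinetic read; more negative B-score means stronger inhibition of depolarization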
TRPC4 inh: TRPC4 (mouse) channel inhibition; Q9QUQ5; HEK293 TRPC4beta/mu-opioid, DAMGO-evoked Fluo4 calcium flux; hits give low values; B-score at 10 µM; actives 0.39% (n = 300,000); AID 2247;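 active means B-score over 3 SD under the library average, no early fluorescence shift, positive overall ratio signal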
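Material: HEK293 cells with stable TRPC4beta plus mu-opioid receptor expression / Probe or stimulus: DAMGO in two steps, submaximal then maximal / Compound: single concentration per test compound / Technique: kinetic Fluo4 fluorescence imaging of calcium influx / Read-out: per-well B score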
TRPC4 agonist: opens the mouse TRPC4 cation channel. Q9QUQ5. HEK293 TRPC4beta/mu-opioid, Fluo4 calcium fluorescence; hits give high values. B-score at 10 µM. actives 0.49% (n = 310,000);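 active means B-score above 5 SD of library B-scores, and initial fluorescence ratio not above library mean plus 5 SD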;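 further: positive B-score marks a calcium rise read as TRPC4 activation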
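Material: HEK293 stable line with TRPC4beta plus mu-opioid receptor; technique: Fluo4 calcium-sensitive dye fluorescence, kinetic, 1 Hz baseline; timing: Fluo4 dye loading 45 min at room temperature, 110 s recording; controls: assay buffer as low control, maximal DAMGO as high control; read-out: integrated baseline-normalised fluorescence ratio, converted to per-well B score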
TRPC6 act: mouse TRPC6 channel activation | actives 0.13% (n = 310,000) | HEK293-TRPC6 membrane potential dye fluorescence; hits give high values | Q61143 | B-score at 10 µM;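 active means B-score of the integrated fluorescence ratio above library mean plus 3 SD, and starting fluorescence ratio within library mean plus 5 SD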;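 further: higher score means more depolarization so channel activation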
TRPC4 spec 2: mouse TRPC4 off-target activity of TRPC6 inhibitors, second screen | shares compounds with TRPC6 inhibitor | HEK293 TRPC4/MOR, membrane potential dye fluorescence; channel activated by saturating DAMGO dose | inhibition, % at 10 µM | actives 42% (n = 920);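 active means compounds whose fluorescence signal differed from control wells by over 3 SD, either direction, in both duplicate plates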
TRPC4 spec: tests whether TRPC6 inhibitors also affect mouse TRPC4. activity change, negative = inhibition, % at 10 µM. actives 61% (n = 920). shares compounds with TRPC6 inhibitor. AID 2777. HEK293 TRPC4/mu-opioid, membrane potential fluorescence;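 active means rise or fall in signal beyond 3 SD of buffer-only wells in both replicate plates, either sign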;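 further: integrated kinetic ratio of fluorescence range over baseline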
HEK293 MPD ctr 2-1: second check of TRPC6 inhibitor effects in parental HEK293 cells. shares compounds with TRPC6 inhibitor. parental HEK293 membrane potential dye fluorescence; maximal acetylcholine challenge after compound addition. signal change vs control, % at 10 µM. actives 31% (n = 920). AID 2779;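 active means membrane potential signal moving either way by over 3 SD of the maximum-effect control, in both duplicate plates, meaning non-specific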
HEK293 MPD ctr-1: checks TRPC6 inhibitor effects in parental HEK293 cells; membrane potential signal change, % at 10 µM; actives 60% (n = 920); shares compounds with TRPC6 inhibitor; parental HEK293 membrane potential dye fluorescence;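 active means membrane potential signal shifting up or down by more than 3 SD of buffer-only wells, on both duplicate plates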
HEK293 MPD ctr-2: counter-screen for TRPC6 modulators: effect in parental HEK293 cells | shares compounds with TRPC6 inhibitor | membrane potential signal change, % at 10 µM | membrane potential dye fluorescence | actives 51% (n = 2,400);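 active means membrane potential signal moves up or down beyond 5 SD from buffer-only wells, on both duplicate plates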
HEK293 MPD ctr 2-2: second check of TRPC6 modulator effects in parental HEK293 cells. actives 14% (n = 2,400). inhibition, % at 10 µM. shares compounds with TRPC6 inhibitor. AID 488926. membrane potential dye fluorescence; after compound, maximal acetylcholine stimulation;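 active means membrane potential signal drops by more than 5 SD from the mean control signal, in both duplicate plates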
TRPC4/MOR mod: tests whether TRPC6 modulators also affect mouse TRPC4. percent change from control (negative = decrease, positive = increase), % at 10 µM. HEK293 TRPC4/mu-opioid, membrane potential fluorescence. shares compounds with TRPC6 inhibitor. AID 488927. actives 69% (n = 2,400);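 active means membrane potential signal moved up or down beyond 5 SD of buffer control wells, in both duplicate plates, actives on both sides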
TRPC4 ctr inh 2: second check of whether TRPC6 modulators also affect mouse TRPC4; shares compounds with TRPC6 inhibitor; HEK293 TRPC4/mu-opioid, membrane potential dye fluorescence; stimulated with maximal-effect DAMGO; inhibition, % at 10 µM; actives 55% (n = 2,400);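 active means drop in membrane potential signal beyond 5 SD of the control wells in both duplicate plates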;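 further: TRPC4 counter screen for TRPC6 hits run under conditions tuned for TRPC6 not TRPC4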
TRPC6 block conf: confirmation of mouse TRPC6 inhibitors. shares compounds with TRPC6 inhibitor. HEK293-TRPC6, membrane potential dye, ACh-evoked depolarization. inhibition, % at 10 µM. actives 43% (n = 3,300). AID 488960;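 active means fluorescence ratio falls more than 5 SD below the full-stimulation control mean, in both duplicate runs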;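 further: integrated fluorescence ratio of peak minus minimum over baseline after agonist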
TRPC6 act conf: confirmation of mouse TRPC6 activators; shares compounds with TRPC6 inhibitor; activation, % at 10 µM; AID 488961; actives 11% (n = 2,800); HEK293-TRPC6 membrane potential dye fluorescence, FDSS;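 active means ratio signal rise beyond 5 SD above unstimulated control wells' mean, seen in both duplicate runs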
Large screens that a line does not name were inactive (follow-up assays come after a bar, where shown). Only some compounds are listed: those with a hit (about 2.3% of all), similar ones and a draw of the others.

NS(=O)(=O)c1ccc(CCNC(=O)C(=O)C2C(=O)Nc3ccccc32)cc1 (stereo not given)	none
Cc1ncc(C[n+]2csc(CCOC(=O)CC34CC5CC(CC(C5)C3)C4)c2C)c(N)n1	none
CCOC(=O)c1sc(=S)n(-c2ccc(OC)cc2)c1C	TRPC6 inhibitor -6.3 | HEK293 MPD ctr-2 inactive | HEK293 MPD ctr 2-2 inactive | TRPC4/MOR mod 10% | TRPC4 ctr inh 2 inactive | TRPC6 block conf 52%
CCCCn1c2c(c(=N)c3ccccc31)CCC2	TRPC6 inhibitor -7.2 | TRPC4 spec 2 60% | TRPC4 spec -29% | HEK293 MPD ctr 2-1 -20% | HEK293 MPD ctr-1 -508% | TRPC6 block conf 83% | TRPC6 act conf inactive
CC(C)NC(=O)CCc1nc2cccnc2n1-c1ccccc1	TRPC6 inhibitor -5.9 | HEK293 MPD ctr-2 inactive | HEK293 MPD ctr 2-2 inactive | TRPC4/MOR mod inactive | TRPC4 ctr inh 2 inactive | TRPC6 block conf inactive | TRPC6 act conf inactive
CCN(c1ccccc1)S(=O)(=O)c1cccc(C(=O)N2CCN(S(=O)(=O)c3ccccc3)CC2)c1	TRPC6 inhibitor -10.6 | TRPC4 spec 2 inactive | TRPC4 spec inactive | HEK293 MPD ctr 2-1 inactive | HEK293 MPD ctr-1 inactive | TRPC6 block conf inactive
CCOc1cc(N(CC)CC)ccc1/C=C(/C#N)c1nc2ccccc2[nH]1	TRPC4 agonist 126, TRPC6 act 16 | HEK293 MPD ctr-2 295% | HEK293 MPD ctr 2-2 inactive | TRPC4/MOR mod 46% | TRPC4 ctr inh 2 inactive | TRPC6 block conf inactive | TRPC6 act conf 48%
Cc1ccc(N2CC(C(=O)Nc3c4c(nn3C(C)(C)C)CS(=O)(=O)C4)CC2=O)cc1C (stereo not given)	none
CCCCn1c(SCC(=O)NC2CC2)nnc1-c1ccncc1	none
COc1ccc(C2Nc3cccc4cccc(c34)N2)cc1	TRPC6 inhibitor -5 | HEK293 MPD ctr-2 inactive | HEK293 MPD ctr 2-2 inactive | TRPC4/MOR mod -16% | TRPC4 ctr inh 2 45% | TRPC6 block conf inactive | TRPC6 act conf inactive
CCC(C(=O)NC1CCCCC1)n1c(SCc2cccc(F)c2)nc2ccncc21 (stereo not given)	TRPC6 inhibitor -5.1 | HEK293 MPD ctr-2 inactive | HEK293 MPD ctr 2-2 inactive | TRPC4/MOR mod inactive | TRPC4 ctr inh 2 inactive | TRPC6 block conf inactive | TRPC6 act conf inactive
CNC(=O)n1cc(C)c(-c2cccs2)n1	none
O=c1oc2ccccc2c(N2CCCCC2)c1CN1CCCCC1	TRPC6 inhibitor -5.13 | HEK293 MPD ctr-2 106.5% | HEK293 MPD ctr 2-2 inactive | TRPC4/MOR mod 25.5% | TRPC4 ctr inh 2 inactive | TRPC6 block conf inactive
COC(=O)CSc1nc2sc3c(c2c(=O)n1C1CCCCC1)CCN(C)C3	TRPC6 inhibitor -9.41 | TRPC4 spec 2 78.0% | TRPC4 spec inactive | HEK293 MPD ctr 2-1 inactive | HEK293 MPD ctr-1 -212.0% | TRPC6 block conf inactive | TRPC6 act conf inactive
COc1cccc(-c2nc(C(=O)NCCCN3CCOCC3)cc3c2[nH]c2ccccc23)c1	TRPC6 inhibitor -7.3 | TRPC4 spec 2 inactive | TRPC4 spec -10% | HEK293 MPD ctr 2-1 inactive | HEK293 MPD ctr-1 -158% | TRPC6 block conf inactive | TRPC6 act conf inactive
N#Cc1ccc(-c2ccc(OCC(O)CN3CCCCC3)cc2)cc1 (stereo not given)	none
CCOC(=O)N1CCN(C(=O)c2cc3cc(Cl)ccc3[nH]2)CC1	TRPC6 inhibitor -6.1 | HEK293 MPD ctr-2 inactive | HEK293 MPD ctr 2-2 inactive | TRPC4/MOR mod inactive | TRPC4 ctr inh 2 inactive | TRPC6 block conf inactive | TRPC6 act conf inactive
Cc1cc(NCCCn2ccnc2)n2nc(-c3ccc(F)cc3)cc2n1	TRPC6 inhibitor -10 | HEK293 MPD ctr-2 -299.5% | HEK293 MPD ctr 2-2 92.5% | TRPC4/MOR mod -53.5% | TRPC4 ctr inh 2 62.0% | TRPC6 block conf 72.0% | TRPC6 act conf inactive
CCN(CC)CCn1c(NCc2nc3ccccc3n2Cc2ccccc2)nc2ccccc21	TRPC6 inhibitor -7.1 | TRPC4 spec 2 36% | TRPC4 spec 18% | HEK293 MPD ctr 2-1 276% | HEK293 MPD ctr-1 8.3% | TRPC6 block conf 53% | TRPC6 act conf inactive
N=c1c(C(=O)NC2CCCCC2)cc2c(=O)n3ccccc3nc2n1Cc1cccnc1	TRPC6 inhibitor -5.5 | HEK293 MPD ctr-2 -84% | HEK293 MPD ctr 2-2 inactive | TRPC4/MOR mod -24% | TRPC4 ctr inh 2 30% | TRPC6 block conf 36% | TRPC6 act conf inactive
CCN(Cc1ccncc1)C(=O)c1ccc2c(c1)S(=O)(=O)c1ccccc1C2=O	none
Cc1ccc(Cn2c(=N)n(CC(O)COc3ccccc3)c3ccccc32)cc1 (stereo not given)	TRPC6 inhibitor -5.9, TRPC4 agonist 72 | HEK293 MPD ctr-2 inactive | HEK293 MPD ctr 2-2 inactive | TRPC4/MOR mod 68% | TRPC4 ctr inh 2 115% | TRPC6 block conf 46%
CC(=O)c1ccc(S(=O)(=O)NCCc2csc(-c3cccnc3)n2)cc1	none
COc1cc(/C=C/c2nc3ccc([N+](=O)[O-])cc3s2)ccc1OCC(=O)O	TRPC6 inhibitor -6.7 | HEK293 MPD ctr-2 -69% | HEK293 MPD ctr 2-2 inactive | TRPC4/MOR mod -20% | TRPC4 ctr inh 2 inactive | TRPC6 block conf inactive | TRPC6 act conf inactive
CCN(CC)S(=O)(=O)c1ccc(Cl)c(C(=O)OCC(=O)c2c(N)n(C)c(=O)n(C)c2=O)c1	none
CCOc1ccccc1N1CCN(Cc2cnc(-c3ccccc3)[nH]2)CC1	none
